Screening data: PubChem, several laboratories
UCH37 DUB inh: human UCH37 deubiquitinating enzyme inhibition | purified proteasome/UCH37, Ub-AMC cleavage fluorescence | inhibition, % (concentration not given with the values) | hit rate 0.33% among 330,000 | AID 588478;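 active = mean inhibition over replicate wells above about 20%, limit read from the data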;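 note: 0% = compound-free wells with enzyme and 100% = wells lacking proteasome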
Target sequence (Q9Y5K5 whole entry, looked up): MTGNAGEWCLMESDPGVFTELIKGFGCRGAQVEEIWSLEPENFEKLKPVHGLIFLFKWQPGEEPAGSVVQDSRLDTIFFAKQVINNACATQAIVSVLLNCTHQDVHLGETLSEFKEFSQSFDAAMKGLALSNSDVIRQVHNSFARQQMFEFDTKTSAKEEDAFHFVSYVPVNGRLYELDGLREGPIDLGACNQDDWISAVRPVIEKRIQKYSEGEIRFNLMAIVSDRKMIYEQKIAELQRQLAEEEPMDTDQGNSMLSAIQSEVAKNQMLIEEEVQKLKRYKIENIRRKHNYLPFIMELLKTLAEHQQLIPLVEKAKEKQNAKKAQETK
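Material: human UCH37 enzyme supplied as purified proteasome complex. Measure: % inhibition of Ub-AMC cleavage fluorescence. Medium: pH 7.4 Tris-HCl (50 mM) with ovalbumin, ATP-MgCl2, DTT. Times: 30 min preincubation with enzyme, 25 min cleavage at room temperature. Detection: AMC fluorescence intensity at 355/460 nm.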
MEKK2mut PB1 HTS: signal of MEK5 binding to mutant human MEKK2 PB1 domain | percent response, % at 10 µM | bead flow cytometry, Alexa488-MEK5 binding to MEKK2 mutant | hit rate 0.35% among 290,000; in the data active = percent response above about 24%, passing the limit was not always enough
Apaf1 inhib: blocks human Apaf-1 apoptosome activity; O14727; hit rate 0.71% among 330,000; inhibition, % at 20 µM; reconstituted apoptosome caspase-3 activity, DEVD-Rh110 fluorescence; active = inhibition of at least 40% at 20 µM;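 note: plate controls were DMSO wells for no effect and DEVD-CHO caspase inhibitor wells for full effect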
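Material: reconstituted apoptosome with Apaf-1, cytochrome c, caspase-9, procaspase-3, dATP. Technique: Rh110 fluorescence intensity. Buffer or medium: pH 7.5 Hepes buffer with CHAPS, BSA, DTT. Times: 30 min plus 50 min, RT.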
MEKK3 PB1 HTS: modulators (inhibitors or enhancers) of MEK5 binding to human MEKK3 PB1 domain; bead-based flow cytometry, Alexa488-MEK5 binding to MEKK3; actives lie on both sides; 0 = blocked by unlabeled MEK5, 100 = vehicle; binding response (% of control), % at 10 µM; hit rate 1.4% among 290,000;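 active = binding response more than 3 SD above or below the average of its plate-row segment, actives on both sides; inconclusive = wells at one plate position flagged as instrument error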;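 note: Alexa488 bead fluorescence after subtracting the streptavidin-only scavenger bead signal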
UBC13 polyUb: blocks human UBC13 polyubiquitin chain formation. inhibition, % at 20 µM. hit rate 0.47% among 330,000. AID 485273. P61088. TR-FRET; in the data active = inhibition above about 45%, passing the limit was not always enough; inconclusive = no clear call, values can overlap the other calls
MEKK2wt PB1 HTS: raises or lowers MEK5 binding to wildtype human MEKK2 PB1 domain; Q9Y2U5; bead flow cytometry, Alexa488-MEK5 binding to MEKK2 WT; actives lie on both sides; binding response (% of control), % at 10 µM; hit rate 1.1% among 290,000; in the data active = binding response below about 67% or above about 130%; inconclusive = no clear call, values can overlap the other calls; inactive = in between
MEKK2wt confirm: raises or lowers MEK5 binding to wildtype human MEKK2, retest. shares compounds with MEKK3 PB1 HTS. bead flow cytometry, Alexa488-MEK5 binding to MEKK2 WT; actives lie on both sides. binding response (% of control), % at 10 µM. hit rate 2.4% among 5,900. AID 1892; in the data active = binding response below about 16% or above about 210%; inactive = in between
MEKK2mut confirm: signal of MEK5 binding to mutant human MEKK2, retest; shares compounds with MEKK3 PB1 HTS; bead flow cytometry, Alexa488-MEK5 binding to MEKK2 mutant; percent response, % at 10 µM; hit rate 2% among 5,900; in the data active = percent response mostly above about 71%, no sharp cut-off; inactive = mostly below about 38%;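 note: higher means compound restores mutant binding toward wildtype level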
MEKK3-MEK5 inh: MEKK3-MEK5 PB1 inhibition, single concentration confirmation. shares compounds with MEKK3 PB1 HTS. bead flow cytometry, Alexa488-MEK5 binding to MEKK3; stronger effect = lower value. binding response (% of control), % at 10 µM. hit rate 1.8% among 5,900. AID 1894;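 active = binding response below 72% of control, or above a set upper limit, though filed actives all read lower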;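 note: 100% = DMSO only wells and 0% = binding blocked by excess unlabeled MEK5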
Casp3 counter: inhibits human caspase-3 in UBC13 counter-screen. shares compounds with UBC13 polyUb. Recombinant caspase-3, Caspase-Glo 3/7 luminescence, 60 min. inhibition, % at 20 µM. hit rate 4% among 1,400;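 active = mean inhibition across replicates above about 26%, limit read from the data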;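 note: plate controls were DMSO with caspase-3 for no effect and DMSO wells lacking enzyme for full effect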
Target sequence (P42574 whole entry, looked up): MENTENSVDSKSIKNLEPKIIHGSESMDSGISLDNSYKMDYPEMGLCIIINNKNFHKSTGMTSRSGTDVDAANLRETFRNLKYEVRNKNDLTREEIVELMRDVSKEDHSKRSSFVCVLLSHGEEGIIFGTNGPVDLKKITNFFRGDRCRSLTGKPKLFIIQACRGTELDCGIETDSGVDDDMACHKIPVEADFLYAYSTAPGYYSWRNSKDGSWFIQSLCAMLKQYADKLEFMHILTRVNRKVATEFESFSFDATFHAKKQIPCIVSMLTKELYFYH
UBC13 conf: human UBC13 polyubiquitin inhibition, confirmed. shares compounds with UBC13 polyUb. UBC13 polyubiquitination, TR-FRET, biochemical. inhibition, % at 10 µM. hit rate 68% among 1,400; in the data active = inhibition above about 45%; inconclusive = no clear call, values can overlap the other calls
* = called active by the depositor; [ ] = another dose, or the depositor's remark. Compounds with a hit are over-represented: about 3% of the library has one in this group of screens.

NCCNc1ccc(C(=O)N2c3ccccc3Sc3ccccc32)cc1[N+](=O)[O-] was read as UCH37 DUB inh 6, MEKK2mut PB1 HTS 37*, Apaf1 inhib 29, MEKK3 PB1 HTS 114, UBC13 polyUb 65*, MEKK2wt PB1 HTS 182*, MEKK2wt confirm 167, MEKK2mut confirm 48, MEKK3-MEK5 inh 111, Casp3 counter -2 and UBC13 conf 111*.
O=C(CN1CCN(C(=O)c2ccco2)CC1)Nc1cc(C(F)(F)F)ccc1Cl was read as UCH37 DUB inh 1, MEKK2mut PB1 HTS 0, Apaf1 inhib 11, MEKK3 PB1 HTS 101, UBC13 polyUb 3 and MEKK2wt PB1 HTS 99.
For O=C(NCC1CCCCC1)C1(CC2CC(c3cccc(Br)c3)=NO2)CCNCC1 (stereo not given) the results were UCH37 DUB inh 0, MEKK2mut PB1 HTS 15, Apaf1 inhib 23, MEKK3 PB1 HTS 101, UBC13 polyUb 51*, MEKK2wt PB1 HTS 145*, MEKK2wt confirm 125, MEKK2mut confirm 16, MEKK3-MEK5 inh 101, Casp3 counter 5 and UBC13 conf 52*.
Screening O=c1c2cc(NC(=S)NCCCN3CCC(Cc4ccccc4)CC3)ccc2nc2n1CCCCC2 returned UCH37 DUB inh 5, MEKK2mut PB1 HTS 14, Apaf1 inhib -1, MEKK3 PB1 HTS 107, UBC13 polyUb 51*, MEKK2wt PB1 HTS 149*, MEKK2wt confirm 154, MEKK2mut confirm 28, MEKK3-MEK5 inh 111, Casp3 counter 4 and UBC13 conf 85*.
Screening CCOC(=O)C1(c2csc(N)n2)COC(=O)C1 (stereo not given) returned UCH37 DUB inh 3, MEKK2mut PB1 HTS 3, Apaf1 inhib 3, MEKK3 PB1 HTS 103, UBC13 polyUb 6 and MEKK2wt PB1 HTS 102.
For CCN1C(=O)[C@H]2[C@@H](c3ccc(C)cc3)N3C(=O)N(c4ccccc4)C(=O)[C@@]3(Cc3ccc(Cl)cc3)[C@H]2C1=O the results were UCH37 DUB inh 1, MEKK2mut PB1 HTS 0, Apaf1 inhib 12, MEKK3 PB1 HTS 100, UBC13 polyUb 1 and MEKK2wt PB1 HTS 99.
N#CC1=C(N)Oc2n[nH]c(-c3cccs3)c2C1c1ccncc1 (stereo not given) was read as UCH37 DUB inh 0, MEKK2mut PB1 HTS 0, Apaf1 inhib -3, MEKK3 PB1 HTS 110, UBC13 polyUb -13 and MEKK2wt PB1 HTS 106.
Screening Cc1ccc(-n2nnc3c(=O)n(CC(=O)NCc4ccccc4)cnc32)cc1 returned UCH37 DUB inh 6, MEKK2mut PB1 HTS 7, Apaf1 inhib 11, MEKK3 PB1 HTS 109, UBC13 polyUb 4 and MEKK2wt PB1 HTS 108.
For C=CCc1cccc(C=NNC(=O)CCC(=O)Nc2ccc(C)cc2)c1O the results were UCH37 DUB inh 2.
For CC(=O)c1ccc(N2CCN(CC(=O)Nc3cc(C)on3)CC2)cc1 the results were UCH37 DUB inh 7, MEKK2mut PB1 HTS -1, Apaf1 inhib -13, MEKK3 PB1 HTS 100, UBC13 polyUb 7 and MEKK2wt PB1 HTS 99.
For COc1ccc(CCC(=O)Nc2ccc(C)c([N+](=O)[O-])c2)cc1 the results were UCH37 DUB inh 4, MEKK2mut PB1 HTS 1, Apaf1 inhib 3, MEKK3 PB1 HTS 161*, UBC13 polyUb 1, MEKK2wt PB1 HTS 106, MEKK2wt confirm 102, MEKK2mut confirm 4 and MEKK3-MEK5 inh 100.
`COc1cc2c3nnc(-c4ccc(F)cc4)c-3cn(Cc3ccccc3)c2cc1OC` gave MEKK2mut PB1 HTS 46*, Apaf1 inhib 32, MEKK3 PB1 HTS 111, UBC13 polyUb 82*, MEKK2wt PB1 HTS 178*, MEKK2wt confirm 187, MEKK2mut confirm 47, MEKK3-MEK5 inh 102, Casp3 counter -2 and UBC13 conf 50*.
Screening c1cc2c(cc1C1CCCCC1)c1c3n2CCCNC3CCC1 (stereo not given) returned UCH37 DUB inh -1, MEKK2mut PB1 HTS 18, Apaf1 inhib 32, MEKK3 PB1 HTS 93, UBC13 polyUb 64*, MEKK2wt PB1 HTS 165*, MEKK2wt confirm 157, MEKK2mut confirm 25, MEKK3-MEK5 inh 104, Casp3 counter 2 and UBC13 conf 72*.
`COc1ccccc1NC(=O)CSc1nc(N)c(C#N)cc1C#N` gave UCH37 DUB inh -1, MEKK2mut PB1 HTS 0, Apaf1 inhib -3, MEKK3 PB1 HTS 130*, UBC13 polyUb 16, MEKK2wt PB1 HTS 109, MEKK2wt confirm 104, MEKK2mut confirm 14 and MEKK3-MEK5 inh 105.
`CCN1CCN(Cc2ccc(NC(=O)c3cc(NC(=O)c4cc(C)on4)cc(OC)c3)cc2C(F)(F)F)CC1` gave UCH37 DUB inh 0, MEKK2mut PB1 HTS 30*, Apaf1 inhib 33, MEKK3 PB1 HTS 113, UBC13 polyUb 52*, MEKK2wt PB1 HTS 193*, MEKK2wt confirm 144, MEKK2mut confirm 30, MEKK3-MEK5 inh 106, Casp3 counter -3 and UBC13 conf 26.
For O=c1cnnc(Nc2ccc(F)cc2)[nH]1 the results were UCH37 DUB inh 6, MEKK2mut PB1 HTS -7, Apaf1 inhib -5, MEKK3 PB1 HTS 99, UBC13 polyUb -8 and MEKK2wt PB1 HTS 90.
